Measured values taken from ChEMBL document CHEMBL3227966, “Synthesis and antitumor and antiviral activities of 1-beta-D-arabinofuranosyl-2-amino-1,4(2H)-iminopyrimidine and its derivatives” (1979).
Active and inactive are the calls of the source. The calls are words filed in the database; no cut-off is given here.

Experiments:
Suid alphaherpesvirus 1 = assay: Antiviral activity against Pseudorabies virus infected in human KB cells assessed as inhibition of virus-induced cytopathic effect after 72 hrs by microscopically; assay type: functional, organism-based
Human alphaherpesvirus 1 [1] = assay: Antiviral activity against Herpes simplex virus type 1 infected in human KB cells assessed as inhibition of virus-induced cytopathic effect after 72 hrs by microscopically; assay type: functional, organism-based
Method in brief: (§1)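 KB monolayers (18-24 h) were exposed to about 320 CCID50 of virus, with compound added within 15 min. CPE (0-4) and cytotoxicity were scored microscopically after 72 h at 37 °C. Virus rating was the summed (virus control − treated) CPE across drug levels, halved at partially toxic levels. Ratings: 0.5 slight/none, 0.5-0.9 moderate, 1.0 marked.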

KB [2] = assay: Antiviral activity against Myxoma virus infected in human KB cells assessed as inhibition of virus-induced cytopathic effect after 72 hrs by microscopically; assay type: functional, cell-based; method in brief: as §1
KB [3] = assay: Antiviral activity against rhinovirus type 13 infected in human KB cells assessed as inhibition of virus-induced cytopathic effect after 72 hrs by microscopically; assay type: functional, cell-based; details: Human rhinovirus A13; method in brief: as §1
Vaccinia virus = assay: Antiviral activity against Vaccinia virus infected in human KB cells assessed as inhibition of virus-induced cytopathic effect after 72 hrs by microscopically; assay type: functional, organism-based; details: Orthopoxvirus vaccinia
Human alphaherpesvirus 1 [4] = assay: Antiviral activity against Herpes simplex virus type 1 infected in Swiss albino mouse assessed as increase in mouse survival at 0.14 mg/kg, ic single dose after 6 hrs of infection relative to control; assay type: functional; details: Human alphaherpesvirus 1, 6 h
Method in brief: (§2)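 Swiss albino mice, six per group, were infected intracerebrally with HSV-1 at about 10 LD50. Six hours later each received a single ic drug injection in Hank's balanced salt solution. Controls received the same volume of Hank's solution alone. Efficacy was the increase in number of survivors versus controls.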

Human alphaherpesvirus 1 [5] = assay: Antiviral activity against Herpes simplex virus type 1 infected in Swiss albino mouse assessed as increase in mouse survival at 0.033 mg/kg, ic single dose after 6 hrs of infection relative to control; assay type: functional; details: Human alphaherpesvirus 1, 6 h; method in brief: as §2
L1210 [6] = assay: Antitumor activity against mouse L1210 cells allografted DBA/2 mouse assessed as increase in life span; assay type: functional
L1210 [7] = assay: Antitumor activity against mouse L1210 cells allografted in BDF/1 mouse assessed as […] at 600 mg/kg, ip qd treated 24 hrs after tumor implantation relative to control; assay type: functional; details: route intraperitoneal
Method in brief: (§3)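 Female BDF1 mice, 6–8 per group, were inoculated ip with 1×10^5 viable L1210 cells. Drug was given ip once daily on days 1–5, starting 24 h after implant, in freshly prepared isotonic sterile saline. Controls received 0.2 mL saline. Read-outs were survivors (cures) and T/C, with survivors excluded from T/C. P values came from the Wilcoxon nonparametric method.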

L1210 [8] = assay: Antitumor activity against mouse L1210 cells allografted in BDF/1 mouse assessed as mouse survival at 600 mg/kg, ip qd treated 24 hrs after tumor implantation relative to control; assay type: functional; details: route intraperitoneal; method in brief: as §3
L1210 [9] = assay: Antitumor activity against mouse L1210 cells allografted in BDF/1 mouse assessed as mouse survival upto 60 days at 600 mg/kg, ip qd treated 24 hrs after tumor implantation relative to control; assay type: functional; method in brief: as §3
L1210 [10] = assay: Antitumor activity against mouse L1210 cells allografted in BDF/1 mouse assessed as tumor weight reduction on day 5 at 600 mg/kg, ip qd treated 24 hrs after tumor implantation relative to control; assay type: functional, organism-based; set-up: dose 600 mg/kg
L1210 [11] = assay: Antitumor activity against mouse L1210 cells allografted in BDF/1 mouse assessed as increase in life span at 600 mg/kg, ip qd treated 24 hrs after tumor implantation relative to control; assay type: functional; details: route intraperitoneal; method in brief: as §3
L1210 [12] = assay: Antitumor activity against mouse L1210 cells allografted in BDF/1 mouse assessed as mouse survival upto 60 days at 400 mg/kg, ip qd treated 24 hrs after tumor implantation relative to control; assay type: functional, organism-based; set-up: dose 400 mg/kg
Method in brief: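 BDF1 female mice, six to eight per group, inoculated ip with 1×10^5 viable L1210 cells. Drug was given ip once daily on days 1-5, starting 24 h after implant, in freshly prepared isotonic sterile saline. Controls received 0.2 mL saline. Read-out was survivors (cures) and T/C excluding survivors. P was derived by the Wilcoxon nonparametric method.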

L1210 [13] = assay: Antitumor activity against mouse L1210 cells allografted in BDF/1 mouse assessed as mouse survival at 400 mg/kg, ip qd treated 24 hrs after tumor implantation relative to control; assay type: functional; details: route intraperitoneal; method in brief: as §3
L1210 [14] = assay: Antitumor activity against mouse L1210 cells allografted in BDF/1 mouse assessed as tumor weight reduction on day 5 at 400 mg/kg, ip qd treated 24 hrs after tumor implantation relative to control; assay type: functional, organism-based; set-up: dose 400 mg/kg

SMILES	inhibition (Suid alphaherpesvirus 1)	inhibition (Human alphaherpesvirus 1 [1])	inhibition (KB [2])	inhibition (KB [3])	inhibition (Vaccinia virus)	survival at 0.14 mg/kg (Human alphaherpesvirus 1 [4]) [%]	survival at 0.033 mg/kg (Human alphaherpesvirus 1 [5]) [%]	T/C (L1210 [7])	Survival (L1210 [8]) [days]	inhibition (L1210 [10])	also measured
N=c1nc(N)n([C@@H]2O[C@H](CO)[C@@H](OP(=O)(O)O)[C@@H]2O)cc1F	Active	Active	Active	inactive	Active						
N=c1nc2n(cc1F)[C@@H]1O[C@H](CO)[C@@H](OP(=O)(O)O)[C@H]1O2		Active									
Nc1ccn([C@@H]2O[C@H](CO)[C@@H](O)[C@@H]2O)c(=O)n1 [CYTARABINE]	Active	Active	Active		Active	40	0				
Nc1ccn([C@@H]2O[C@H](CO)[C@@H](OP(=O)(O)O)[C@@H]2O)c(=O)n1	Active	Active	Active	Active	Active						
N=c1nc2n(cc1F)[C@@H]1O[C@H](CO)[C@@H](O)[C@H]1O2											Activity (L1210 [6]): 80%
N=c1ccn2c(n1)O[C@@H]1[C@H](OP(=O)(O)O)[C@@H](CO)O[C@H]12	Active	Active	Active	Active	Active	40	0	2.07	17.5	Active	Activity (L1210 [9]): inactive
N=c1ccn([C@@H]2O[C@H](CO)[C@@H](OP(=O)(O)O)[C@@H]2O)c(N)n1	Active	Active	Active	inactive	Active	50	0	2.44	22.5	Active	survival at 600 mg/kg (L1210 [9]; route intraperitoneal): 33%; Activity (L1210 [11]): 144%
N=c1ccn([C@@H]2O[C@H](CO)[C@@H](O)[C@@H]2O)c(N)n1	Active	Active	Active		Active						Activity (L1210 [12]): Active; Survival (L1210 [13]): 60 days; inhibition (L1210 [14]): Active
N=c1ccn2c(n1)O[C@@H]1[C@H](O)[C@@H](CO)O[C@H]12								2.81	24	Active	Activity (L1210 [9]): inactive
